{"data": "Results collected from several papers", "target": "STE20/SPS1-related proline-alanine-rich protein kinase (STK39, Homo sapiens, UniProt Q9UEW8)", "note": "Protocols differ between the studies behind these lines."}
{"SMILES": "CNC(=O)[C@@H]1CC[C@@H](n2c(-c3ccc4cnccc4c3)nc3ccc(C(=O)NCc4cccc(C(N)=O)c4)cc32)C1", "effect on": "binding", "technique": "competition with immobilised ligand", "concentration": "1 µM", "remaining binding [%]": 100}
{"SMILES": "O=C(Nc1cccnn1)N1CCC(=Cc2cccc(Oc3ccc(C(F)(F)F)cn3)c2)CC1", "effect on": "cell-free assay", "technique": "competition with immobilised ligand", "concentration": "1 µM", "remaining binding [%]": 100}
{"SMILES": "COc1cnc(Nc2cccc(S(N)(=O)=O)c2)nc1N1CCN(c2ccccc2)C(=O)C1", "effect on": "binding", "technique": "competition with immobilised ligand", "concentration": "1 µM", "remaining binding [%]": 99}
{"SMILES": "CN(CCCC(F)(F)F)c1nccc(-c2cnn3ncccc23)n1", "effect on": "binding", "concentration": "1 µM", "remaining binding [%]": 82}
{"SMILES": "Cc1cc(NC(=O)c2cccc(S(F)(F)(F)(F)F)c2)cc(-n2ccn3nc(-c4cccnc4)cc23)c1", "effect on": "cell-free assay", "technique": "competition with immobilised ligand", "concentration": "1 µM", "remaining binding [%]": 100}
{"SMILES": "C[C@H]1CCN(c2nccc(-c3cnn4ncccc34)n2)C1", "effect on": "binding", "concentration": "1 µM", "remaining binding [%]": 62}
{"SMILES": "C[C@@H](c1ccc(-n2cnc3c(N)ncnc32)cc1)N1CCc2nn(C)c(Cc3ccccc3)c2C1=O", "effect on": "binding", "technique": "competition with immobilised ligand", "concentration": "0.1 µM", "remaining binding [%]": 84}
{"SMILES": "F[C@@H]1CCN(c2nccc(-c3cnn4ncccc34)n2)C1", "effect on": "binding", "concentration": "1 µM", "remaining binding [%]": 57}
{"SMILES": "O=C(NCC1CCOCC1)c1n[nH]cc1NC(=O)c1c(F)cccc1F", "effect on": "binding", "technique": "competition with immobilised ligand", "concentration": "1 µM", "remaining binding [%]": 96}
{"SMILES": "O=C(c1ccc(Nc2nccc(-c3cc4ccccc4s3)n2)cc1)N1CCC(N2CCCC2)CC1", "effect on": "binding", "technique": "competition with immobilised ligand", "concentration": "1 µM", "remaining binding [%]": 85}
{"SMILES": "COc1cc(-c2cn(C3CCc4ccccc4N(CC(F)(F)F)C3=O)nn2)ccc1-n1ccc(C)n1 (stereo not drawn)", "effect on": "cell-free assay", "technique": "competition with immobilised ligand", "concentration": "1 µM", "remaining binding [%]": 98}
{"SMILES": "FC(F)(F)Oc1cccc(-c2cnc3ccc(-c4ccncc4)nn23)c1", "effect on": "binding", "technique": "competition with immobilised ligand", "concentration": "5 µM", "remaining binding [%]": 83}
{"SMILES": "Cc1cnn2ncc(-c3ccnc(N(C)C)n3)c2c1", "effect on": "binding", "concentration": "1 µM", "remaining binding [%]": 100}
{"SMILES": "Cn1nc(C(F)(F)F)cc1-c1cnc(N2CCc3cc(S(=O)(=O)Nc4c(F)cc(Cl)cc4F)cc(N4CCCC4=O)c32)nc1", "effect on": "cell-free assay", "technique": "competition with immobilised ligand", "concentration": "1 µM", "remaining binding [%]": 91}
{"SMILES": "c1cnn2ncc(-c3ccnc(N4CCC45COC5)n3)c2c1", "effect on": "binding", "concentration": "1 µM", "remaining binding [%]": 41}
{"SMILES": "O=C(NCCCN1CCOCC1)c1ccc(Nc2ncc(Cl)c(-c3ccc(Cl)s3)n2)cc1", "effect on": "binding", "technique": "competition with immobilised ligand", "concentration": "1 µM", "remaining binding [%]": 54}
{"SMILES": "CS(=O)(=O)NCC[C@H](NC(=O)c1cncc2c1cnn2-c1ccc(F)cc1)c1ccnc(S(C)(=O)=O)c1", "effect on": "cell-free assay", "technique": "competition with immobilised ligand", "concentration": "1 µM", "remaining binding [%]": 80}
{"SMILES": "C=CC(=O)N1CCC(C(=O)NCC(=O)N2CCN(c3nc(-c4cnc(N)nc4C(F)F)nc(N4CCOCC4)n3)CC2)CC1", "effect on": "binding", "technique": "competition with immobilised ligand", "concentration": "1 µM", "remaining binding [%]": 76}
{"SMILES": "FC(F)(F)c1ccc2c(c1)nc(-c1cccnc1)n2C1CC1", "effect on": "cell-free assay", "technique": "competition with immobilised ligand", "concentration": "1 µM", "remaining binding [%]": 100}
{"SMILES": "CN(C)c1nccc(-c2cnn3ncccc23)n1", "effect on": "binding", "concentration": "1 µM", "remaining binding [%]": 28}
{"SMILES": "O=C(c1ccc(Nc2ncc(Cl)c(-c3ccc(Cl)s3)n2)cc1)N1CCC(N2CCCC2)CC1", "effect on": "binding", "technique": "competition with immobilised ligand", "concentration": "1 µM", "remaining binding [%]": 48}
